Screening results: PubChem, several laboratories
PolyA inhibitor = yeast polyadenylation inhibition; S. cerevisiae SKY197-pL101 polyadenylation reporter, beta-gal luminescence; efflux-impaired pdr1/pdr3 knockout yeast; score 100 = 6 SD above DMSO; activity score, % at 12 µM; hit rate 0.02% among 300,000;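 active = lowest replicate activity score at least 50, where 100 means six control SD above control mean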;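 also: yeast exposed to compound for 9 h at 30 °C; higher score means more reporter readthrough which indicates perturbed polyadenylation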
procasp3 activ = activators of human procaspase-3; P42574; recombinant procaspase-3 D3A, Ac-DEVD-pNA absorbance 405 nm; activation, % at 8.5 µM; hit rate 0.11% among 330,000; AID 463141;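 active = activation above the mean of all tested compounds plus 3 SD, cut at about 21% in these data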;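 also: 0% = DMSO alone and 100% = DMSO wells spiked with extra 5 µM PC-3 D3A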
Target sequence (P42574 whole entry D9A/D28A/D175A): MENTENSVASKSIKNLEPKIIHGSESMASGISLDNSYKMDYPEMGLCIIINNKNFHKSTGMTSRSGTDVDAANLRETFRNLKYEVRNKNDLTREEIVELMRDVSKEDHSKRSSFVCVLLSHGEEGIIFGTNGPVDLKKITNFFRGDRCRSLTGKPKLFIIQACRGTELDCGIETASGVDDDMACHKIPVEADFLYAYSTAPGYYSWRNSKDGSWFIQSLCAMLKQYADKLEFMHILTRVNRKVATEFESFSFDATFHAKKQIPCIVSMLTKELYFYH
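assay system = Procaspase-3 D3A mutant | signal = absorbance at 405 nm, 0 and 120 min | times = 1 h preincubation plus 2 h reaction at 25 °C | repeats = single replicate | read-out = % activation between DMSO and enzyme-spiked controls | medium = Zinc-free HEPES saline buffer with Triton X-100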
VIM-2 inhibitor = blocks Pseudomonas aeruginosa VIM-2 metallo-beta-lactamase | purified VIM-2, nitrocefin hydrolysis, epi-absorbance fluorescence | inhibition, % at 5.6 µM | hit rate 0.89% among 290,000 | AID 1527;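 active = inhibition above the mean of all tested compounds plus 3 SD, cutoff set per screening run, cut at about 7.5% in these data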;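 also: red hydrolysis product quenches plate fluorescence so inhibitors raise well fluorescence; 0% = enzyme with DMSO and 100% = DMSO without enzyme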
Neddyl block = cullin neddylation inhibition; P61081+Q13564; TR-FRET cullin neddylation, biochemical; calls only at 25 µM; hit rate 0.58% among 360,000; in the data active = inhibition above about 36%
IMP-1 inh = blocks Pseudomonas aeruginosa IMP-1 metallo-beta-lactamase; purified IMP-1, nitrocefin hydrolysis, epi-absorbance fluorescence; inhibition, % at 5.6 µM; hit rate 0.45% among 290,000; AID 1556;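 active = inhibition above the mean plus 3 SD of all compounds in the same screening run, cut at about 4.5% in these data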;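 also: 0% = IMP-1 with DMSO and 100% = DMSO wells lacking enzyme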
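Assay system: purified recombinant IMP-1 beta-lactamase. Input: IMP-1 0.2 nM before substrate addition. Buffer or medium: Zinc- and detergent-supplemented HEPES buffer, pH 7.1. Schedule: 25 °C, 15 min preincubation, 25 min reaction. Signal: Epi-absorbance fluorescence, 480 nm excitation, 530 nm emission. Evaluation: percent inhibition from optical density relative to buffer-blank wells.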
proCasp7 act = counter-screen: procaspase-7 (human) activation | P55210 | recombinant procaspase-7, Ac-DEVD-pNA absorbance 405 nm; D23A/D198A/D206A triple mutant, cannot self-cleave; scale: DMSO 0, 5 µM enzyme 100 | activation, % at 8.5 µM | hit rate 0.093% among 330,000 | AID 463210;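 active = percent activation above the screen-wide mean plus 3 SD, cut at about 25% in these data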
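Assay system: Uncleavable procaspase-7 mutant enzyme / Input: 2 µM procaspase-7 mutant as dispensed / Dosing: single nominal 8.5 µM compound dose, 0.8% DMSO final / Timing: 1 h enzyme–compound preincubation and 2 h substrate reaction, both 25 °C / Detection: p-Nitroaniline absorbance at 405 nm, read at 0 and 120 min / Replication: singlicate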
VIM-2 confirm = VIM-2 inhibition, confirmation assay | shares compounds with IMP-1 inh | inhibition, % at 5.6 µM | purified VIM-2 enzyme, nitrocefin absorbance | hit rate 73% among 200; in the data active = inhibition above about 8%;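 also: 0% = enzyme with vehicle and 100% = no enzyme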
TEM-1 inh 2 = blocks E. coli TEM-1 beta-lactamase, VIM-2 IMP-1 counter-screen; hit rate 50% among 200; nitrocefin absorbance inhibition; inhibition, % at 5.6 µM; AID 2184; shares compounds with IMP-1 inh; in the data active = inhibition above about 0.66%
Target sequence (P62593 whole entry, looked up): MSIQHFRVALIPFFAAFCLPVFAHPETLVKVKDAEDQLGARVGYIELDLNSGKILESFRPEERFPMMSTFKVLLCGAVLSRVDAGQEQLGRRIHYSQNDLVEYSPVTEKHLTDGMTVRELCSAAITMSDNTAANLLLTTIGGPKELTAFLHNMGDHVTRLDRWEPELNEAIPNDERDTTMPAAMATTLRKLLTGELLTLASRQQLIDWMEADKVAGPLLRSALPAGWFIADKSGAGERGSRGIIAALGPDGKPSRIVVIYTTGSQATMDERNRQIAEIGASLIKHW
IMP-1 inh conf = confirmation of P. aeruginosa IMP-1 metallo-beta-lactamase inhibitors; shares compounds with IMP-1 inh; purified IMP-1 enzyme, absorbance substrate hydrolysis; inhibition, % at 5.6 µM; hit rate 60% among 200; in the data active = inhibition above about 4.9%;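 also: 0% = enzyme with vehicle and 100% = vehicle without enzyme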
Starred values were filed as active, the others as inactive; i = inactive; u = inconclusive; x = no result shown; + = active, no number. Most compounds without a hit are left out; they make up all but 1.7% or so of the library.

SMILES	PolyA inhibitor	procasp3 activ	VIM-2 inhibitor	Neddyl block	IMP-1 inh	proCasp7 act	VIM-2 confirm	TEM-1 inh 2	IMP-1 inh conf
Cc1oc2c(C)c3oc(=O)c(CCC(=O)NCCCN4CCCC4=O)c(C)c3cc2c1C	32	8	-1	x	0	4	x	x	x
COc1ccc(-n2c(C)cc(/C=C3\SC(=S)N(Cc4ccco4)C3=O)c2C)cc1	-1	2	-3	i	-2	7	x	x	x
CN1CCN(C2=CC3=CC(=C(C#N)C#N)CCC3CC2)CC1 (stereo unspecified)	x	x	58*	i	67*	x	62*	66*	63*
O=P(O)(O)c1cc(-c2ccccc2)oc1-c1ccccc1	1	-6	30*	+	22*	2	40*	-2	23*
CCN1CCN(C(=O)c2ccc(Cl)c(S(=O)(=O)N3CCCCC3)c2)CC1	-9	-4	-4	i	-4	2	x	x	x
N=C1/C(=C\c2coc3ccc(O)cc3c2=O)C(=O)N=C2SC=CN12	-11	-15	9.9*	i	11*	-13	17*	8.0*	14*
COc1ccc2c(Cl)c(C(=O)NCCCn3ccnc3)sc2c1Cl	1	3	26*	i	35*	8	45*	-4	57*
CCOC(=O)NC(=O)C(/C=N/c1sccc1C(=O)OC)=C(\C)O	7	4	7.8*	i	8.6*	-1	10*	-3	-3
O=C(Nc1ccc(C(=O)N2CCCC2)cc1)c1ccccc1[N+](=O)[O-]	-4	3	1	i	-1	2	x	x	x
CC(=O)O[C@@H](Cc1ccc(O)cc1)C(=O)CC(C)C	x	x	x	i	x	x	x	x	x
CCC(C)Nc1nc(Cl)nc(N(C#N)CN2C(=O)c3ccccc3S2(=O)=O)n1 (stereo unspecified)	9	0	13*	i	18*	2	0	-5	-1
COc1ccc(NC(=O)N[C@H]2C=C[C@@H](CC(=O)NC3CCC3)O[C@@H]2CO)cc1	x	x	x	i	x	x	x	x	x
O=C(O)CCCN1C(=O)/C(=C/C=C/c2ccco2)SC1=S	u	-11	7	i	10*	-31	-1	-4	-3
CC(C)(C)c1ccc(/C=C/C(=O)NC2=NCCS2)cc1	-16	-2	-3	i	-2	-1	x	x	x
CCC(=O)NC(=S)Nc1cccc(NC(=O)c2ccccc2C)c1	-8	4	0	i	0	-4	x	x	x
CN(/N=C/c1ccc(-c2ccc([N+](=O)[O-])cc2)o1)c1ccccc1	-9	-12	26*	i	30*	-3	17*	27*	16*
Cc1ccc2c(c1)c(/C=C/c1cc[n+](C)cc1)c(C)n2C	-8	x	26*	i	8.4*	x	31*	-2	3
Cc1cc(C)n2nc3nc4c(cc3c2n1)CCCC4	-13	-2	11*	x	5.0*	2	15*	-1	-1
N#Cc1nc(COc2ccccc2F)oc1NCCCn1ccnc1	2	-11	10*	i	39*	11	2	-2	0
O=C1c2cccc3c(N4CCCCC4)ccc(c23)C(=O)N1c1cccc(O)c1	-5	-8	2	i	0	-9	x	x	x
c1ccc2c(c1)nc(N1CCCCC1)c1ccccc12	-32	4	-4	i	-4	3	x	x	x
Cn1cc(/C=C/c2cc[n+](C)cc2)c2cc(F)ccc21	-15	-2	11*	i	5.7*	-11	14*	4.7*	7.5*
CCN(CC)c1ccc2cc(-c3nnc(-c4ccccc4)o3)c(=O)oc2c1	9	-7	8.4*	i	8.3*	1	33*	43*	26*
COc1ccc(-c2cc3c(=O)n(CC(=O)N4CCCCC4)ncn3n2)cc1	-4	9	0	x	-1	11	x	x	x
Cc1noc(C)c1C(=O)Nc1nc2ccc(S(C)(=O)=O)cc2s1	-7	12	-3	i	-3	-1	x	x	x
SMILES	PolyA inhibitor	procasp3 activ	VIM-2 inhibitor	Neddyl block	IMP-1 inh	proCasp7 act	VIM-2 confirm	TEM-1 inh 2	IMP-1 inh conf
O=C(CCN1C(=O)/C(=C/c2ccc(Cl)cc2)SC1=S)NCCCn1ccnc1	5	-9	18*	i	18*	-13	28*	1.2*	32*
O=C1c2cccc3c(O)ccc(c23)C(=O)N1c1ccc(Cl)cc1	-1	-13	30*	i	22*	-3	22*	29*	18*
O=C(O)/C(=C\c1ccc(F)cc1)c1ccc(-c2ccccc2)cc1	21	-1	0	i	0	4	x	x	x
COc1ccccc1-c1csc(-n2ncc(C#N)c2N)n1	-3	4	17*	i	22*	-1	10*	-2	12*
Cc1ccc(-n2nc3c(N4CCC(C(=O)NCc5ccc(C)o5)CC4)nnc(C)c3c2C)cc1	-27	-12	-1	i	-2	-2	x	x	x
O=C(Nc1ccc(C(F)(F)F)cc1)c1ccc(NC(=O)C2CCCO2)cc1 (stereo unspecified)	-31	1	9.1*	i	16*	4	9.9*	-2	9.8*
Cc1oc2c(C)c3oc(=O)c(CCC(=O)NCCCN4CCOCC4)c(C)c3cc2c1C	14	9	5	x	-2	3	x	x	x
CCOC(=O)N1C(=O)c2cc(OC)ccc2S1(=O)=O	-8	1	9.4*	i	38*	-4	3	1.5*	5.3*
O=C1N/C(=C/c2ccco2)C(=O)N1Cc1ccccc1F	26	-9	0	i	0	-4	x	x	x
Nc1ccc(C#Cc2ccc3oc4ccccc4c(=O)c3c2)cc1	-6	-6	x	i	x	-6	x	x	x
CCN(CC)CCOC(=O)c1ccc(N/C=C(/C#N)c2nc(-c3cc4ccccc4oc3=O)cs2)cc1	16	x	42*	i	13*	x	52*	-5	11*
O=C(c1ccccc1)c1c2c(cc3sc4ccccc4[n+]13)-c1cccc3cccc-2c13	x	-7	16*	i	10*	-15	11*	-3	-1
COc1ccccc1/C=C1\SC(=S)N(CC(=O)NC2CCS(=O)(=O)C2)C1=O (stereo unspecified)	-2	-8	0	i	0	-18	x	x	x
O=C(COc1ccccc1Cl)NCCCNC(=O)c1ccco1	13	0	2	i	-1	0	x	x	x
COC(=O)C1C(c2ccccc2)C=CC(c2ccccc2)C1C(=O)O (stereo unspecified)	-21	-8	8.7*	i	61*	7	3	-4	39*
